Test system: Streptococcus pyogenes
Assay: Antibacterial activity against Streptococcus pyogenes C203 infected in po dosed Swiss mouse assessed as protection against bacterial infection administered 1 to 5 hrs after bacterial infection
Format: functional
Conditions: not given
In short: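 Swiss white mice (13-15 g), groups of eight, infected ip with broth suspension of S. pyogenes C203 lethal to 100% of untreated mice in 24-48 h. Five groups per test received graduated oral doses at 1 and 5 h post-challenge. ED50 by Reed and Muench method from survivors at 7 days.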

SMILES | ED50 [mg/kg]
Cn1nnnc1SCC1=C(C(=O)[O-])N2C(=O)[C@@H](NC(=O)[C@H](O)c3ccccc3)[C@H]2SC1.[Li+] | 12
COC(=O)[C@H](N)CC(=O)OCOC(=O)C1=C(CSc2nnnn2C)CS[C@@H]2[C@H](NC(=O)[C@H](O)c3ccccc3)C(=O)N12.Cl | 25.2
CC[C@H](C)[C@H](N)C(=O)OCOC(=O)C1=C(CSc2nnnn2C)CS[C@@H]2[C@H](NC(=O)[C@H](O)c3ccccc3)C(=O)N12.Cl | 8.6
Cl.Cn1nnnc1SCC1=C(C(=O)OCOC(=O)CN)N2C(=O)[C@@H](NC(=O)[C@H](O)c3ccccc3)[C@H]2SC1 | 20.4
CC(C)[C@H](N)C(=O)OCOC(=O)C1=C(CSc2nnnn2C)CS[C@@H]2[C@H](NC(=O)[C@H](O)c3ccccc3)C(=O)N12.Cl | 14.3
Cl.Cn1nnnc1SCC1=C(C(=O)OCOC(=O)[C@@H](N)Cc2ccccc2)N2C(=O)[C@@H](NC(=O)[C@H](O)c3ccccc3)[C@H]2SC1 | 15.3
CC(C)C[C@H](N)C(=O)OCOC(=O)C1=C(CSc2nnnn2C)CS[C@@H]2[C@H](NC(=O)[C@H](O)c3ccccc3)C(=O)N12.Cl | 10.4

Test system: not listed separately
Assay: Chemical stability of the compound in phosphate buffer at pH 6 assessed as hydrolysis after 20 mins by paper electrophoresis analysis
Format: physicochemical
Conditions: buffer, pH 6, 20 min
In short: (§1)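 Ester dissolved in buffer (pH 2.5, 4.5 or 6.0) at 37 °C; samples taken at 0, 20, 40, 60 min and run on paper electrophoresis strips at 400 V in 0.1 M pyridine-acetate buffer for 2 h, steamed, dried, spots seen under UV. Extent of hydrolysis estimated approximately by comparing visual UV zone intensity of ester versus parent acid.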

Stability | SMILES
Unstable | CC[C@H](C)[C@H](N)C(=O)OCOC(=O)C1=C(CSc2nnnn2C)CS[C@@H]2[C@H](NC(=O)[C@H](O)c3ccccc3)C(=O)N12.Cl
Unstable | Cl.Cn1nnnc1SCC1=C(C(=O)OCOC(=O)CN)N2C(=O)[C@@H](NC(=O)[C@H](O)c3ccccc3)[C@H]2SC1
Unstable | CC(C)[C@H](N)C(=O)OCOC(=O)C1=C(CSc2nnnn2C)CS[C@@H]2[C@H](NC(=O)[C@H](O)c3ccccc3)C(=O)N12.Cl
Unstable | CC(C)C[C@H](N)C(=O)OCOC(=O)C1=C(CSc2nnnn2C)CS[C@@H]2[C@H](NC(=O)[C@H](O)c3ccccc3)C(=O)N12.Cl

Same assay, conditions: phosphate buffer, pH 6; read-out: Drug degradation

degraded at 20 min [%] | SMILES
20 | COC(=O)[C@H](N)CC(=O)OCOC(=O)C1=C(CSc2nnnn2C)CS[C@@H]2[C@H](NC(=O)[C@H](O)c3ccccc3)C(=O)N12.Cl
50 | Cl.Cn1nnnc1SCC1=C(C(=O)OCOC(=O)[C@@H](N)Cc2ccccc2)N2C(=O)[C@@H](NC(=O)[C@H](O)c3ccccc3)[C@H]2SC1

Test system: not listed separately
Assay: Drug metabolism in mouse assessed as cefamandole level in small intestine using Micrococcus luteus ATCC 9341 as detecting organism at 17 mg/kg, po by disk-plate microbiology assay
Format: ADME, organism-based
Set-up: dose 17 mg/kg, route oral
Conditions: in vivo

Drug metabolism | SMILES
metabolite_detected | COC(=O)[C@H](N)CC(=O)OCOC(=O)C1=C(CSc2nnnn2C)CS[C@@H]2[C@H](NC(=O)[C@H](O)c3ccccc3)C(=O)N12.Cl
metabolite_detected | Cl.Cn1nnnc1SCC1=C(C(=O)OCOC(=O)CN)N2C(=O)[C@@H](NC(=O)[C@H](O)c3ccccc3)[C@H]2SC1
metabolite_detected | CC(C)[C@H](N)C(=O)OCOC(=O)C1=C(CSc2nnnn2C)CS[C@@H]2[C@H](NC(=O)[C@H](O)c3ccccc3)C(=O)N12.Cl

Test system: not listed separately
Assay: Chemical stability of the compound in phosphate buffer at pH 2.5 assessed as hydrolysis up to 60 mins by paper electrophoresis analysis
Format: physicochemical
Conditions: pH 2.5, 1 h
In short: as §1

Stability | SMILES
Stable | COC(=O)[C@H](N)CC(=O)OCOC(=O)C1=C(CSc2nnnn2C)CS[C@@H]2[C@H](NC(=O)[C@H](O)c3ccccc3)C(=O)N12.Cl
Stable | CC[C@H](C)[C@H](N)C(=O)OCOC(=O)C1=C(CSc2nnnn2C)CS[C@@H]2[C@H](NC(=O)[C@H](O)c3ccccc3)C(=O)N12.Cl
Stable | Cl.Cn1nnnc1SCC1=C(C(=O)OCOC(=O)CN)N2C(=O)[C@@H](NC(=O)[C@H](O)c3ccccc3)[C@H]2SC1
Stable | CC(C)[C@H](N)C(=O)OCOC(=O)C1=C(CSc2nnnn2C)CS[C@@H]2[C@H](NC(=O)[C@H](O)c3ccccc3)C(=O)N12.Cl
Stable | Cl.Cn1nnnc1SCC1=C(C(=O)OCOC(=O)[C@@H](N)Cc2ccccc2)N2C(=O)[C@@H](NC(=O)[C@H](O)c3ccccc3)[C@H]2SC1
Stable | CC(C)C[C@H](N)C(=O)OCOC(=O)C1=C(CSc2nnnn2C)CS[C@@H]2[C@H](NC(=O)[C@H](O)c3ccccc3)C(=O)N12.Cl

Test system: not listed separately
Assay: Chemical stability of the compound in phosphate buffer at pH 4.5 assessed as hydrolysis up to 60 mins by paper electrophoresis analysis
Format: physicochemical
Conditions: pH 4.5, 1 h
In short: as §1

Stability | SMILES
Unstable | COC(=O)[C@H](N)CC(=O)OCOC(=O)C1=C(CSc2nnnn2C)CS[C@@H]2[C@H](NC(=O)[C@H](O)c3ccccc3)C(=O)N12.Cl
Unstable | CC[C@H](C)[C@H](N)C(=O)OCOC(=O)C1=C(CSc2nnnn2C)CS[C@@H]2[C@H](NC(=O)[C@H](O)c3ccccc3)C(=O)N12.Cl
Unstable | Cl.Cn1nnnc1SCC1=C(C(=O)OCOC(=O)CN)N2C(=O)[C@@H](NC(=O)[C@H](O)c3ccccc3)[C@H]2SC1
Unstable | CC(C)[C@H](N)C(=O)OCOC(=O)C1=C(CSc2nnnn2C)CS[C@@H]2[C@H](NC(=O)[C@H](O)c3ccccc3)C(=O)N12.Cl
Unstable | Cl.Cn1nnnc1SCC1=C(C(=O)OCOC(=O)[C@@H](N)Cc2ccccc2)N2C(=O)[C@@H](NC(=O)[C@H](O)c3ccccc3)[C@H]2SC1
Unstable | CC(C)C[C@H](N)C(=O)OCOC(=O)C1=C(CSc2nnnn2C)CS[C@@H]2[C@H](NC(=O)[C@H](O)c3ccccc3)C(=O)N12.Cl

Test system: Blood
Assay: Drug metabolism in mouse assessed as cefamandole level in blood using Micrococcus luteus ATCC 9341 as detecting organism at 17 mg/kg, po by disk-plate microbiology assay
Format: ADME, organism-based
Set-up: dose 17 mg/kg, route oral
Conditions: in vivo
In short: (§2)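 Mice dosed orally at 17 mg/kg; cefamandole activity in blood or urine measured by disk-plate microbiological assay with Micrococcus luteus ATCC 9341 as detecting organism.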

Drug metabolism | SMILES
metabolite_notdetected | COC(=O)[C@H](N)CC(=O)OCOC(=O)C1=C(CSc2nnnn2C)CS[C@@H]2[C@H](NC(=O)[C@H](O)c3ccccc3)C(=O)N12.Cl
metabolite_notdetected | Cl.Cn1nnnc1SCC1=C(C(=O)OCOC(=O)CN)N2C(=O)[C@@H](NC(=O)[C@H](O)c3ccccc3)[C@H]2SC1
metabolite_notdetected | CC(C)[C@H](N)C(=O)OCOC(=O)C1=C(CSc2nnnn2C)CS[C@@H]2[C@H](NC(=O)[C@H](O)c3ccccc3)C(=O)N12.Cl

Test system: not listed separately
Assay: Drug metabolism in mouse assessed as cefamandole level in urine using Micrococcus luteus ATCC 9341 as detecting organism at 17 mg/kg, po by disk-plate microbiology assay
Format: ADME, organism-based
Set-up: dose 17 mg/kg, route oral
Conditions: in vivo
In short: as §2

Drug metabolism | SMILES
metabolite_notdetected | COC(=O)[C@H](N)CC(=O)OCOC(=O)C1=C(CSc2nnnn2C)CS[C@@H]2[C@H](NC(=O)[C@H](O)c3ccccc3)C(=O)N12.Cl
metabolite_notdetected | Cl.Cn1nnnc1SCC1=C(C(=O)OCOC(=O)CN)N2C(=O)[C@@H](NC(=O)[C@H](O)c3ccccc3)[C@H]2SC1
metabolite_notdetected | CC(C)[C@H](N)C(=O)OCOC(=O)C1=C(CSc2nnnn2C)CS[C@@H]2[C@H](NC(=O)[C@H](O)c3ccccc3)C(=O)N12.Cl

— ChEMBL document CHEMBL3228006, “Orally active esters of cephalosporin antibiotics. 3. Synthesis and biological properties of aminoacyloxymethyl esters of 7-[D(-)-mandelamido]-3-[[(1-methyl-1H-tetrazol-5-yl)thio]methyl]-3-cephem-4-carboxylic acid” (J Med Chem, 1979)
